Measurements from ChEMBL document CHEMBL4152264, “Design, synthesis, antiproliferative activity and docking studies of quinazoline derivatives bearing 2,3-dihydro-indole or 1,2,3,4-tetrahydroquinoline as potential EGFR inhibitors” (Eur J Med Chem, 2018).

Legend:
MCF7 = assay: Antiproliferative activity against human MCF7 cells after 72 hrs by MTT assay; assay type: functional, cell-based; settings: MCF7, 72 h
A549 [1] = assay: Antiproliferative activity against human A549 cells after 72 hrs by MTT assay; assay type: functional, cell-based; settings: A549, 72 h
PC-3 = assay: Antiproliferative activity against human PC3 cells after 72 hrs by MTT assay; assay type: functional, cell-based; settings: PC-3, 72 h
How it was run: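 Cells grown in MEM with 10% FBS. About 4×10³ cells per well seeded and incubated 24 h at 37 °C, 5% CO₂. Compounds added at indicated final concentrations for 72 h. MTT at 5 µg/mL final for 4 h at 37 °C. Formazan dissolved in DMSO, absorbance read at 492 nm with 630 nm reference. Tested three times; IC50 is the mean of two determinations.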

[2] = Solubility of the compound in water; assay type: physicochemical; settings: buffer
A549 [3] = assay: Induction of apoptosis in human A549 cells assessed as late apoptotic cells at 0.5 uM after 48 hrs by Annexin V-FITC/propidium iodide staining based flow cytometry (reference value: 2.07%); assay type: functional
A549 [4] = assay: Induction of apoptosis in human A549 cells assessed as early apoptotic cells at 0.5 uM after 48 hrs by Annexin V-FITC/propidium iodide staining based flow cytometry (reference value: 5.61%); assay type: functional
A549 [5] = assay: Induction of apoptosis in human A549 cells assessed as live cells at 0.5 uM after 48 hrs by Annexin V-FITC/propidium iodide staining based flow cytometry (reference value: 91.81%); assay type: functional
A549 [6] = assay: Induction of apoptosis in human A549 cells assessed as necrotic cells at 0.5 uM after 48 hrs by Annexin V-FITC/propidium iodide staining based flow cytometry (reference value: 0.51%); assay type: functional
[7] = target: Epidermal growth factor receptor (Homo sapiens, UniProt P00533, T790M); assay: Inhibition of wild type EGFR T790M mutant (unknown origin) using FAM-labeled peptide substrate after 10 mins by mobility shift assay
[8] = target: Epidermal growth factor receptor (Homo sapiens, UniProt P00533); assay: Inhibition of wild type EGFR (unknown origin) using FAM-labeled peptide substrate after 10 mins by mobility shift assay
Sequence of Epidermal growth factor receptor (Homo sapiens, UniProt P00533) (P00533 whole entry): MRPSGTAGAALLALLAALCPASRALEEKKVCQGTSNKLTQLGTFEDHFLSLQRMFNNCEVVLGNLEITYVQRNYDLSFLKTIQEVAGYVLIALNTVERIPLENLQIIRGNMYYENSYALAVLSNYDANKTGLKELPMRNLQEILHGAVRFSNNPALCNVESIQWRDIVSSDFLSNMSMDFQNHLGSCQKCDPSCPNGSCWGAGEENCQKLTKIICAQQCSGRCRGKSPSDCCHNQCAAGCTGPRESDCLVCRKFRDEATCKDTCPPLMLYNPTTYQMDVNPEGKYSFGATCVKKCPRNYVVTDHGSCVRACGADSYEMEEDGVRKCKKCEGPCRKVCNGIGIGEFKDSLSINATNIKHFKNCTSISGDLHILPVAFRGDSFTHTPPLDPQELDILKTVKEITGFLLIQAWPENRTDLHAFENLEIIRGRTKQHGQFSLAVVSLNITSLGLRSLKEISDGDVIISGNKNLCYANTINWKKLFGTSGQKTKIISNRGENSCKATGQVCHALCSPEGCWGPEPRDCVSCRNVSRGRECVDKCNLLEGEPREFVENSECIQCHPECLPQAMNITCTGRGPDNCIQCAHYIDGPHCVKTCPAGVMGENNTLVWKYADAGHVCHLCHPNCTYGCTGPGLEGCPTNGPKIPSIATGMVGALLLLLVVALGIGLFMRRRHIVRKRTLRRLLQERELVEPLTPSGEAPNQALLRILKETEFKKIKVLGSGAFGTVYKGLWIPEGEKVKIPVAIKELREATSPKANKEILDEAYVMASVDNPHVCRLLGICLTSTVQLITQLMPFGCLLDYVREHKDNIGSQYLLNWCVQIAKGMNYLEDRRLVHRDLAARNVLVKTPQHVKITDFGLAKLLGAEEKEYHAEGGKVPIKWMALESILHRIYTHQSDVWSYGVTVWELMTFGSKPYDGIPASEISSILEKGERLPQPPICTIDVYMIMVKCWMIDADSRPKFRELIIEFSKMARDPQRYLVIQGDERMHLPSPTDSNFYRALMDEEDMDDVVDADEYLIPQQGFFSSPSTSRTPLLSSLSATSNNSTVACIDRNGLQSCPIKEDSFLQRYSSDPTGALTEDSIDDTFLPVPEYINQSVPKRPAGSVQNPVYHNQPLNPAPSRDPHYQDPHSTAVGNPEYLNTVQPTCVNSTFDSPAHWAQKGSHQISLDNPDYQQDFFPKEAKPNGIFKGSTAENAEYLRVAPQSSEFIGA

Sequence of Epidermal growth factor receptor (Homo sapiens, UniProt P00533, T790M) (P00533 25-1210 T790M limits assumed): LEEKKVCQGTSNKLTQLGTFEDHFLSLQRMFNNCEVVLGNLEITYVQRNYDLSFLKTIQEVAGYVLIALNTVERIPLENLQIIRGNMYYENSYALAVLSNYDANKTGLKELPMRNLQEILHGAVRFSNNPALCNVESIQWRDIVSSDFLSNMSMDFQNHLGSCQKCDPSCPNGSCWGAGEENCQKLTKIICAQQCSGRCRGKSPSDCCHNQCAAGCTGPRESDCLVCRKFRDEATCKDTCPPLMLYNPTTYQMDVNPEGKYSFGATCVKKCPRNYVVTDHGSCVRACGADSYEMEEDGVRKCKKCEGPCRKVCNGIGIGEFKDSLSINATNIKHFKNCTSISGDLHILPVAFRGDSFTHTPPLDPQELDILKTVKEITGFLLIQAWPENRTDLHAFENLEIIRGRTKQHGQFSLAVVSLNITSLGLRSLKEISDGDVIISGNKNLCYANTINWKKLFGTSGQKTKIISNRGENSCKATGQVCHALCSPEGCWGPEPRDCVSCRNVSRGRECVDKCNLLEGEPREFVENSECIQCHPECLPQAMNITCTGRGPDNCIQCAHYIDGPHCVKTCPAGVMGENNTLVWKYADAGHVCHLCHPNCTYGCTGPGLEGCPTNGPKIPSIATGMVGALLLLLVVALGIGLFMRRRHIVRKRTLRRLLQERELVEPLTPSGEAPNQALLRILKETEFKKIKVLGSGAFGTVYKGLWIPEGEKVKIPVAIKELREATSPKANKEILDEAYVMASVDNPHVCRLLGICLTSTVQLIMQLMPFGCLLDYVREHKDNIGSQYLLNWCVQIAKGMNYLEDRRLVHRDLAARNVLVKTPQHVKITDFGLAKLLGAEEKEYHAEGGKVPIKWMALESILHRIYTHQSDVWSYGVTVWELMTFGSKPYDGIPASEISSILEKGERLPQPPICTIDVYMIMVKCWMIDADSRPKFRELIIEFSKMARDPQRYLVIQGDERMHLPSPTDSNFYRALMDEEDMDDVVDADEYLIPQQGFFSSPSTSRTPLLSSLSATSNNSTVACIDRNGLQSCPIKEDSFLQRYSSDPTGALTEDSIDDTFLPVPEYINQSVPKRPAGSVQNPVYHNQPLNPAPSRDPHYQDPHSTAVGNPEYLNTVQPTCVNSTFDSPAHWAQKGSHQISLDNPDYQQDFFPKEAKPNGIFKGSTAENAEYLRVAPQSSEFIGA

SMILES	IC50 (MCF7)	IC50 (A549 [1])	IC50 (PC-3)	solubility [2]	Activity (A549 [3])	Activity (A549 [4])	Activity (A549 [5])	Activity (A549 [6])	IC50 [7]	IC50 [8]
COc1cc2ncnc(N3CCCc4ccccc43)c2cc1NC(=O)/C=C/CN1CCN(C)CC1	8.56 µM	7.83 µM	6.26 µM							
C/C=C/C(=O)Nc1cc2c(N3CCc4ccccc43)ncnc2cc1OC	4.03 µM	8.29 µM	8.12 µM	Insoluble						
CCN(CC)C/C=C/C(=O)Nc1cc2c(N3CCc4ccccc43)ncnc2cc1OC	1.99 µM	1.69 µM	3.69 µM							
COc1cc2ncnc(N3CCc4ccccc43)c2cc1NC(=O)/C=C/C(C)C	6.78 µM	6.41 µM	6.53 µM	Insoluble						
CCN(CC)C/C=C/C(=O)Nc1cc2c(N3CCCc4ccccc43)ncnc2cc1O[C@@H]1CCOC1	3.87 µM	5.65 µM	4.27 µM							
O=C(/C=C/CN1CCCCC1)Nc1cc2c(N3CCc4ccccc43)ncnc2cc1O[C@@H]1CCOC1	1.89 µM	4.66 µM	4.51 µM							
CN(C)C/C=C/C(=O)Nc1cc2c(Nc3ccc(F)c(Cl)c3)ncnc2cc1O[C@@H]1CCOC1			2.51 µM		4.27%	13.53%	81.34%	0.86%		
O=C(/C=C/CN1CCCC1)Nc1cc2c(N3CCCc4ccccc43)ncnc2cc1O[C@@H]1CCOC1	4.25 µM	6.51 µM	5.78 µM							
CN1CCN(C/C=C/C(=O)Nc2cc3c(N4CCCc5ccccc54)ncnc3cc2O[C@@H]2CCOC2)CC1	7.18 µM	5.87 µM	9.45 µM							
CC(C)=CC(=O)Nc1cc2c(N3CCCc4ccccc43)ncnc2cc1O[C@@H]1CCOC1	11.1 µM	7.91 µM	9.02 µM	Insoluble						
CC/C=C/C(=O)Nc1cc2c(N3CCCc4ccccc43)ncnc2cc1OC	2.87 µM	5.03 µM	6.31 µM	Insoluble						
C=C(C)C(=O)Nc1cc2c(N3CCc4ccccc43)ncnc2cc1OC	11.1 µM	7.32 µM	4.83 µM	Insoluble						
CCC/C=C/C(=O)Nc1cc2c(N3CCCc4ccccc43)ncnc2cc1O[C@@H]1CCOC1	4.23 µM	7.32 µM	11.8 µM	Insoluble						
CCC/C=C/C(=O)Nc1cc2c(N3CCc4ccccc43)ncnc2cc1O[C@@H]1CCOC1	4.55 µM	9.11 µM	9.23 µM	Insoluble						
C/C=C/C(=O)Nc1cc2c(N3CCCc4ccccc43)ncnc2cc1O[C@@H]1CCOC1	5.93 µM	10.8 µM	9.35 µM	Insoluble						
COc1cc2ncnc(N3CCCc4ccccc43)c2cc1NC(=O)/C=C/CN(C)C	1.77 µM	1.65 µM	1.75 µM						107 nM	72 nM
COc1cc2ncnc(N3CCc4ccccc43)c2cc1NC(=O)/C=C/CN1CCCC1	1.51 µM	1.21 µM	2.62 µM						34 nM	3 nM
CC(C)/C=C/C(=O)Nc1cc2c(N3CCc4ccccc43)ncnc2cc1O[C@@H]1CCOC1	9.88 µM	8.52 µM	11.2 µM	Insoluble						
COc1cc2ncnc(N3CCc4ccccc43)c2cc1NC(=O)/C=C/CN1CCC(CO)CC1	2.62 µM	1.98 µM	2.65 µM						21 nM	4 nM
COc1cc2ncnc(N3CCCc4ccccc43)c2cc1NC(=O)/C=C/CN1CCCCC1	3.93 µM	2.88 µM	5.78 µM							
COc1cc2ncnc(N3CCc4ccccc43)c2cc1NC(=O)/C=C/CN1CCOCC1	8.45 µM	9.25 µM	8.29 µM							
CCC/C=C/C(=O)Nc1cc2c(N3CCc4ccccc43)ncnc2cc1OC	3.16 µM	2.92 µM	4.24 µM	Insoluble						
COc1cc2ncnc(N3CCCc4ccccc43)c2cc1NC(=O)/C=C/CN1CCCC1	3.19 µM	2.23 µM	1.74 µM							
CC/C=C/C(=O)Nc1cc2c(N3CCc4ccccc43)ncnc2cc1OC	4.03 µM	2.47 µM	5.89 µM	Insoluble					186 nM	17 nM
CCC/C=C/C(=O)Nc1cc2c(N3CCCc4ccccc43)ncnc2cc1OC	1.21 µM	1.8 µM	2.24 µM	Insoluble					162 nM	33 nM

SMILES	IC50 (MCF7)	IC50 (A549 [1])	IC50 (PC-3)	solubility [2]	Activity (A549 [3])	Activity (A549 [4])	Activity (A549 [5])	Activity (A549 [6])	IC50 [7]	IC50 [8]
COc1cc2ncnc(N3CCCc4ccccc43)c2cc1NC(=O)/C=C/C(C)C	4.29 µM	3.45 µM	8.43 µM	Insoluble						
C=C(C)C(=O)Nc1cc2c(N3CCc4ccccc43)ncnc2cc1O[C@@H]1CCOC1	14.7 µM	16.6 µM	4.91 µM	Insoluble						
CN(C)C/C=C/C(=O)Nc1cc2c(N3CCCc4ccccc43)ncnc2cc1O[C@@H]1CCOC1	2.85 µM	2.32 µM	4.17 µM							
COc1cc2ncnc(N3CCCc4ccccc43)c2cc1NC(=O)/C=C/CN1CCC(CO)CC1	5.74 µM	6.97 µM	7.15 µM							
CN1CCN(C/C=C/C(=O)Nc2cc3c(N4CCc5ccccc54)ncnc3cc2O[C@@H]2CCOC2)CC1	5.35 µM	6.09 µM	4.21 µM							
COc1cc2ncnc(N3CCc4ccccc43)c2cc1NC(=O)/C=C/CN1CCN(C)CC1	6.43 µM	5.36 µM	9.18 µM							
COc1cc2ncnc(N3CCCc4ccccc43)c2cc1NC(=O)C=C(C)C	6.87 µM	5.41 µM	6.13 µM	Insoluble						
O=C(/C=C/CN1CCC(CO)CC1)Nc1cc2c(N3CCCc4ccccc43)ncnc2cc1O[C@@H]1CCOC1	4.96 µM	5.3 µM	5.46 µM							
COc1cc2ncnc(N3CCc4ccccc43)c2cc1NC(=O)C=C(C)C	6.39 µM	6.27 µM	7.84 µM	Insoluble						
O=C(/C=C/CN1CCCCC1)Nc1cc2c(N3CCCc4ccccc43)ncnc2cc1O[C@@H]1CCOC1	4.45 µM	3.67 µM	3.63 µM							
CCN(CC)C/C=C/C(=O)Nc1cc2c(N3CCCc4ccccc43)ncnc2cc1OC	5.31 µM	6.41 µM	6.89 µM							
O=C(/C=C/CN1CCCC1)Nc1cc2c(N3CCc4ccccc43)ncnc2cc1O[C@@H]1CCOC1	2.31 µM	2.23 µM	1.51 µM							
CC/C=C/C(=O)Nc1cc2c(N3CCc4ccccc43)ncnc2cc1O[C@@H]1CCOC1	8.84 µM	10.9 µM	9.59 µM	Insoluble						
CC(C)=CC(=O)Nc1cc2c(N3CCc4ccccc43)ncnc2cc1O[C@@H]1CCOC1	15.7 µM	3.67 µM	4.62 µM	Insoluble						
O=C(/C=C/CN1CCC(CO)CC1)Nc1cc2c(N3CCc4ccccc43)ncnc2cc1O[C@@H]1CCOC1	4.69 µM	3.67 µM	3.31 µM							
C=CC(=O)Nc1cc2c(N3CCc4ccccc43)ncnc2cc1OC	11.7 µM	5.58 µM	5.94 µM	Insoluble						
C/C=C/C(=O)Nc1cc2c(N3CCc4ccccc43)ncnc2cc1O[C@@H]1CCOC1	4.9 µM	2.61 µM	5.22 µM	Insoluble					192 nM	29 nM
COc1cc2ncnc(N3CCc4ccccc43)c2cc1NC(=O)/C=C/CN(C)C	3.37 µM	2.04 µM	2.19 µM							
C/C=C/C(=O)Nc1cc2c(N3CCCc4ccccc43)ncnc2cc1OC	12.7 µM	8.19 µM	7.52 µM	Insoluble						
CCN(CC)C/C=C/C(=O)Nc1cc2c(N3CCc4ccccc43)ncnc2cc1O[C@@H]1CCOC1	4.98 µM	5.22 µM	5.78 µM							
CC/C=C/C(=O)Nc1cc2c(N3CCCc4ccccc43)ncnc2cc1O[C@@H]1CCOC1	14.4 µM	14.1 µM	14.3 µM	Insoluble						
C=CC(=O)Nc1cc2c(N3CCc4ccccc43)ncnc2cc1O[C@@H]1CCOC1	5.95 µM	9.32 µM	2.71 µM	Insoluble						
COc1cc2ncnc(N3CCc4ccccc43)c2cc1NC(=O)/C=C/CN1CCCCC1	1.68 µM	2.54 µM	4.18 µM						115 nM	45.4 nM
CC(C)/C=C/C(=O)Nc1cc2c(N3CCCc4ccccc43)ncnc2cc1O[C@@H]1CCOC1	4.68 µM	6.82 µM	8.51 µM	Insoluble						
